For four compounds, IC50 and Activity results are on record in ChEMBL document CHEMBL4312005, “Optimization of pyrrolizine-based Schiff bases with 4-thiazolidinone motif: Design, synthesis and investigation of cytotoxicity and anti-inflammatory potency” (Eur J Med Chem, 2020).

One experiment relates to MCF7. The experiment is described as follows: Antiproliferative activity against human MCF7 cells assessed as reduction in cell growth incubated for 72 hrs by MTT assay. Type of experiment: functional, cell-based. To be noted: MCF7, 72 h. In short, it runs like this: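 MTT assay on MCF-7, A2780, HT29 and normal MRC5 fibroblast lines (ATCC) grown in DMEM with 10% FBS. Cells exposed to compounds for 72 h, then reduced MTT read at 570 nm.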
Background: Tetrazolium dyes change colour on reduction, which living cells bring about.

Experiment [1] deals with Activin receptor type-1-like (Homo sapiens) (UniProt P37023). The experiment is described as follows: Inhibition of recombinant human N-terminal GST-tagged ALK1 (144 to end residues) expressed in baculovirus infected Sf9 insect cells assessed as enzyme activity incubated for 15 mins by [gamma-33]ATP based scintillation counting method relative to control. On the set-up: scale not given: the % may be the effect or the level left.
Sequence of Activin receptor type-1-like (Homo sapiens) (P37023 whole entry): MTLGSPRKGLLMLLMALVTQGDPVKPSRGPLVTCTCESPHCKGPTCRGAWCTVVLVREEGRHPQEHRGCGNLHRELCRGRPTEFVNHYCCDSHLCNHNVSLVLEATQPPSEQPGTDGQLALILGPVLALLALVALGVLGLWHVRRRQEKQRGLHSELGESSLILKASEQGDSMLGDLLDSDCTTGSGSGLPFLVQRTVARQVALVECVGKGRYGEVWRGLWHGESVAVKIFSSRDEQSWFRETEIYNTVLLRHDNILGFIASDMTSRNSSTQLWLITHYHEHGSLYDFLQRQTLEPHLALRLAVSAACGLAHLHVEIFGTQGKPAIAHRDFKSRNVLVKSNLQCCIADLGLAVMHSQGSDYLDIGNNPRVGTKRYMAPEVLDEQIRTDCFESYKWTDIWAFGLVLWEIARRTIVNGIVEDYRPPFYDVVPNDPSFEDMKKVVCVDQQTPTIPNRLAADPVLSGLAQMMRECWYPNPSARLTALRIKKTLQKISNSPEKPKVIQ

Experiment [2] deals with Epidermal growth factor receptor (Homo sapiens) (UniProt P00533). The experiment is described as follows: Inhibition of EGFR (unknown origin) assessed as enzyme activity incubated for 15 mins by [gamma-33]ATP based scintillation counting method relative to control. On the set-up: scale not given: the % may be the effect or the level left.
Sequence of Epidermal growth factor receptor (Homo sapiens) (P00533 whole entry): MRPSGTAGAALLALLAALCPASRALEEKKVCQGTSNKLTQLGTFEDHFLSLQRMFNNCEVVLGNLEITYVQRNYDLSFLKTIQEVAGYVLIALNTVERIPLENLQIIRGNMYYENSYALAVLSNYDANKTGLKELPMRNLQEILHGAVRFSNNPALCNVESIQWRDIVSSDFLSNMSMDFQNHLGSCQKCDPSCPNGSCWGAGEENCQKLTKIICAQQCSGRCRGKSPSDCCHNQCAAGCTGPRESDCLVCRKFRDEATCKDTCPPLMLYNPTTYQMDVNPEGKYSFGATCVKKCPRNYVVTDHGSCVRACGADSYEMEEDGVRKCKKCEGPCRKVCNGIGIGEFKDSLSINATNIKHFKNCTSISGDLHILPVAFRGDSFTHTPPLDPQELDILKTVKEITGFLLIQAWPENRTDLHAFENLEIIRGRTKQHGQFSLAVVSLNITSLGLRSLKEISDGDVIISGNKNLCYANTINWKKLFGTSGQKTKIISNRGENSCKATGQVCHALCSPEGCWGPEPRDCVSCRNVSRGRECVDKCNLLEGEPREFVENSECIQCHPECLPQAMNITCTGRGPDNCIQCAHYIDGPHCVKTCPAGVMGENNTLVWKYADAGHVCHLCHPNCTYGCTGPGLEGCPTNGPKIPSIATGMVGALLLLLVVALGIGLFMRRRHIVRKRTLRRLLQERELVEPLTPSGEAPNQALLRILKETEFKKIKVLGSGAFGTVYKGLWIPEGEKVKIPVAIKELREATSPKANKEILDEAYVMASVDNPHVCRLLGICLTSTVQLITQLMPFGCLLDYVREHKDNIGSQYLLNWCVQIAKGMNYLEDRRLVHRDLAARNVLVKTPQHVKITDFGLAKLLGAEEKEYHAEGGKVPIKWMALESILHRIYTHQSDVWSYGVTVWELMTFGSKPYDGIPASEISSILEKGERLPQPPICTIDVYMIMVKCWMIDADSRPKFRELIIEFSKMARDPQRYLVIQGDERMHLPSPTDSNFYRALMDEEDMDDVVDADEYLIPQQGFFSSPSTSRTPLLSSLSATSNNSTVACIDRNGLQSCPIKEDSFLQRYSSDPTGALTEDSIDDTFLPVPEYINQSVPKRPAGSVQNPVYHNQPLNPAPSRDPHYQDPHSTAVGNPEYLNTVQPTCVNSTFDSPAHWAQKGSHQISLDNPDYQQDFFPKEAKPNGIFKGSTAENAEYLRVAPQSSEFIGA
The target of experiment [3] is T1, Ephrin type-A receptor 1 (Homo sapiens) (UniProt P21709).
T1 sequence (whole entry): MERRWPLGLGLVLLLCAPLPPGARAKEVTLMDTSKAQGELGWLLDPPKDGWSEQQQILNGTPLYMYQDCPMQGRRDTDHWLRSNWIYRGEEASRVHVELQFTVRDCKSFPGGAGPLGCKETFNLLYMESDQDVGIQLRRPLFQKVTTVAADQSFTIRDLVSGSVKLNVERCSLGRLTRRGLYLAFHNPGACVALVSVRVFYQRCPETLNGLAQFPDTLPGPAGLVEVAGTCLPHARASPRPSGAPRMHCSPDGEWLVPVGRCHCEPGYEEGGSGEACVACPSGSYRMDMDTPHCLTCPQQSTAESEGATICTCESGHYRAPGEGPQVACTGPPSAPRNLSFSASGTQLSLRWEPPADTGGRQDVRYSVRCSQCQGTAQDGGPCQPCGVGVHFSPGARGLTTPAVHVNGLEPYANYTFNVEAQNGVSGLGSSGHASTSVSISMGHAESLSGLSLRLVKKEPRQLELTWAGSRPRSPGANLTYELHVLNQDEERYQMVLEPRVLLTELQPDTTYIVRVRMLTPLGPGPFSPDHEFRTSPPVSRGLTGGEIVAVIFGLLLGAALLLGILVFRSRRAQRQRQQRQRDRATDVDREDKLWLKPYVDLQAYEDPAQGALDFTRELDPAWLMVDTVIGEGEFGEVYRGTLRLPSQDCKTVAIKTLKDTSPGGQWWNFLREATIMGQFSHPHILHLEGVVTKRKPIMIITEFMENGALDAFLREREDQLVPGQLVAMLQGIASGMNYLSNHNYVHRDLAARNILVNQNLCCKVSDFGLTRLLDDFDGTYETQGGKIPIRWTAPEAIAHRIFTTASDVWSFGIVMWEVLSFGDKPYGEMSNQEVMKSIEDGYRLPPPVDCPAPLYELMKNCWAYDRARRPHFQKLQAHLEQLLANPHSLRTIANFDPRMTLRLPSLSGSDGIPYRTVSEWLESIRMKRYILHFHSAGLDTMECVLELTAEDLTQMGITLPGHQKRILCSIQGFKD
The experiment is described as follows: Inhibition of recombinant human N-terminal GST-tagged EPHA1 (569 to end residues) expressed in baculovirus infected Sf9 insect cells assessed as enzyme activity incubated for 15 mins by [gamma-33]ATP based scintillation counting method relative to control. Set-up: scale not given: the % may be the effect or the level left.

For experiment [4], the target named is Ribosomal protein S6 kinase alpha-5 (Homo sapiens) (UniProt O75582). The experiment is described as follows: Inhibition of recombinant human N-terminal GST-tagged full length MSK1 expressed in baculovirus infected Sf9 insect cells assessed as enzyme activity incubated for 15 mins by [gamma-33]ATP based scintillation counting method relative to control. Set-up: scale not given: the % may be the effect or the level left.
Sequence of Ribosomal protein S6 kinase alpha-5 (Homo sapiens) (O75582 whole entry, looked up): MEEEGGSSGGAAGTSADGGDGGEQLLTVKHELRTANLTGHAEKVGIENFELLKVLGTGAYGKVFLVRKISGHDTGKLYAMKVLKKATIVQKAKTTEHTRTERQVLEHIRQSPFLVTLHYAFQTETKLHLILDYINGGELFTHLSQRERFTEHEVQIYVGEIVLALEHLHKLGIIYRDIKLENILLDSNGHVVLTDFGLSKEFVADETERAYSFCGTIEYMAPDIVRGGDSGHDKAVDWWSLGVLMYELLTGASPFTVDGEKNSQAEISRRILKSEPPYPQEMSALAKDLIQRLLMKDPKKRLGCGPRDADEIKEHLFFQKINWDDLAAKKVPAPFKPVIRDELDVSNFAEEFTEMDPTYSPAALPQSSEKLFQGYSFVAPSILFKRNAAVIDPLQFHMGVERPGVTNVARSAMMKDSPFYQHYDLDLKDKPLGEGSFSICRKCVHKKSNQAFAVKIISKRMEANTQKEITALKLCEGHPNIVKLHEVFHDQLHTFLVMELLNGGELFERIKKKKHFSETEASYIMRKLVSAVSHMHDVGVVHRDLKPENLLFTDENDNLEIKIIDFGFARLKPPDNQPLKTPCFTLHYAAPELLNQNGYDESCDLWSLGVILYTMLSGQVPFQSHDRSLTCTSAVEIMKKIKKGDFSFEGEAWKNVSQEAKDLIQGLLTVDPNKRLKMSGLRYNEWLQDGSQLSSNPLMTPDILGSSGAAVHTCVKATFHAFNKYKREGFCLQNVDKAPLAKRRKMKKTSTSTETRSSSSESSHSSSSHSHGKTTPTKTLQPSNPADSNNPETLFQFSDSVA

The target of experiment [5] is T2, Serine/threonine-protein kinase Nek1 (Homo sapiens) (UniProt Q96PY6).
T2 sequence (whole entry): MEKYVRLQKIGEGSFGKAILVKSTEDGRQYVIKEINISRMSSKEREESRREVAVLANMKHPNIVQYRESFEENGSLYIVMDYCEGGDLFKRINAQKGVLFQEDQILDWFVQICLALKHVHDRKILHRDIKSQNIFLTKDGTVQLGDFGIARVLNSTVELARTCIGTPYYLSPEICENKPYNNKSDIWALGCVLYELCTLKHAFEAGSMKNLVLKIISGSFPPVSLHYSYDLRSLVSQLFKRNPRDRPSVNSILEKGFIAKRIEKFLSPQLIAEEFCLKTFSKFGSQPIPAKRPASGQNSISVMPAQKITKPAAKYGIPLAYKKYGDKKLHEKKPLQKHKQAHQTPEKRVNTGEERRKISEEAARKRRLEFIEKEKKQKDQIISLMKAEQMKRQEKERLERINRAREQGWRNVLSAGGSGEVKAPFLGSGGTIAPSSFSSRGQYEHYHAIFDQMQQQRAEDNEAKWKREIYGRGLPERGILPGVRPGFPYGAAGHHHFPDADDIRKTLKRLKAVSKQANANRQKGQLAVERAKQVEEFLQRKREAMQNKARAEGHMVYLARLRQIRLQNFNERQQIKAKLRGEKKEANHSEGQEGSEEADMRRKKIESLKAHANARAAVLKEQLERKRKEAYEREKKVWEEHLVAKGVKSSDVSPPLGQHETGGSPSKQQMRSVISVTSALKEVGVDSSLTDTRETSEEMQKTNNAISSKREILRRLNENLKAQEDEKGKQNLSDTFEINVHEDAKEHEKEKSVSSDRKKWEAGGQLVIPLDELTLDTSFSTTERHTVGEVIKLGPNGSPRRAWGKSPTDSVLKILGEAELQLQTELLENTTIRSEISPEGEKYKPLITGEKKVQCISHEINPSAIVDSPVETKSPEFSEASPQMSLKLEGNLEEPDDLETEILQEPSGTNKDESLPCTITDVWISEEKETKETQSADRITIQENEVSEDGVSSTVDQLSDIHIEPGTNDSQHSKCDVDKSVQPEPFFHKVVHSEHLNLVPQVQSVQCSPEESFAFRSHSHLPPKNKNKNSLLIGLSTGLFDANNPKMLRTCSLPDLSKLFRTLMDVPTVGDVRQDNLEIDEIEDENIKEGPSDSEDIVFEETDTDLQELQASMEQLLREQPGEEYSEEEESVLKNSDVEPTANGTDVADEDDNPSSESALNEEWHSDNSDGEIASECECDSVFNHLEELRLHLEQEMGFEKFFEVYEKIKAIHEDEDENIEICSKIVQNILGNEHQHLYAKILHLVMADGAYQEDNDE
The experiment is described as follows: Inhibition of recombinant human N-terminal GST-tagged full length NEK1 expressed in baculovirus infected Sf9 insect cells assessed as enzyme activity incubated for 15 mins by [gamma-33]ATP based scintillation counting method relative to control. On the set-up: scale not given: the % may be the effect or the level left.

By IC50 is commonly meant the concentration that gives 50% inhibition. As for `CC(C)C/C=N/c1c(C#N)c2n(c1C(=O)Nc1ccc(Br)cc1)CCC2`, the 50% inhibitory concentration (IC50) in the experiment on MCF7 was determined as 100 nM. Also, the Activity in experiment [1] is -5%; in experiment [2], 40%; in experiment [3], 25%; in experiment [4] it was 29%; in experiment [5] it was -14%.
As for `Cc1ccc(NC(=O)c2ccc(CN3CCN(C)CC3)cc2)cc1Nc1nccc(-c2cccnc2)n1`, the Activity was determined as 14% in experiment [1], 13% in experiment [2], 22% in experiment [3] and 49% in experiment [4].
In the case of `CC/C=N/c1c(C#N)c2n(c1C(=O)Nc1ccccc1)CCC2`, the 50% inhibitory concentration (IC50) in the experiment on MCF7 was determined as 570 nM. Also, the Activity in experiment [1] was 4%; in experiment [2], -10%; in experiment [3], -5%; in experiment [4], -22%; in experiment [5], -1%.
As to `CCC1SCC(=O)N1c1c(C#N)c2n(c1C(=O)Nc1ccccc1)CCC2` (configuration not stated), the IC50 in the experiment with MCF7 came out at 160 nM. Besides, the Activity in experiment [1] is -11%; in experiment [2], 10%; in experiment [3], 4%; in experiment [4], -23%; in experiment [5], 10%.
